Data published in ChEMBL document CHEMBL1140208, “Selectivity and mechanism of action of a growth factor receptor-bound protein 2 SRC homology 2 domain binding antagonist” (J Med Chem, 2008).
Values belong to the compound of their own block, whether it stands above or below them. Calls of active or inactive are those of the source. The rule behind the calls is not given here.

Legend:
[1] = tested on: PC-3M; assay: Inhibition of HGF-induced human PC3M cell migration assessed as reduction in actin bundle reorganization and membrane extension at 1 uM after 6 hrs by DAPI staining; assay type: functional, cell-based
How it was run: (§1)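 Cells in chamber slides serum-deprived ± 1 μM compound for 24 h, monolayer scratched with pipet tip, then incubated ± HGF 50 ng/ml (6 h) before fixation and permeabilization. Blocked with 5% BSA, stained overnight at 4°C with Alexa488-phalloidin for F-actin, nuclei counterstained with DAPI; lamellipodia at wound edge imaged by epifluorescence videomicroscopy.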

[2] = target: Serine/threonine-protein kinase PAK 1 (Homo sapiens) (UniProt Q13153); assay: Decrease in HGF-stimulated PAK1 nuclear translocation in human PC3M cells at 1 uM after 16 hrs by immunoblot analysis; assay type: cell-based
Sequence of Serine/threonine-protein kinase PAK 1 (Homo sapiens) (Q13153 whole entry): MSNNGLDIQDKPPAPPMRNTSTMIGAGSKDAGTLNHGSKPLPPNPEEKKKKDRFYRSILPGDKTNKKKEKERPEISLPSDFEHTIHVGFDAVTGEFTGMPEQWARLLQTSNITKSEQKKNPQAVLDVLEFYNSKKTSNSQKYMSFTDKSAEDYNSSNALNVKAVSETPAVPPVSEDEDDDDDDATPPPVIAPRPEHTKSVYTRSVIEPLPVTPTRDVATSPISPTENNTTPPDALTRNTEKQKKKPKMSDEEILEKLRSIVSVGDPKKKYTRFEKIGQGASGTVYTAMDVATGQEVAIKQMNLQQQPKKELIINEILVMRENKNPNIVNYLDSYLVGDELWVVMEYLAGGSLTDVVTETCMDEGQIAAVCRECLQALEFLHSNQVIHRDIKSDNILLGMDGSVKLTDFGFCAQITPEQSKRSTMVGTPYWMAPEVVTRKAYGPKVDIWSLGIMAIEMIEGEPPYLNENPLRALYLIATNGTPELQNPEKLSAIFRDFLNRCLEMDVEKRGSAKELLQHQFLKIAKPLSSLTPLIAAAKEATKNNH
How it was run: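 PC3M cells treated with compound for 16 h; nuclear extracts prepared with high-salt buffer. PAK1 detected by SDS-PAGE and anti-PAK1 immunoblot, with anti-CREB immunoblot alongside.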

[3] = target: Serine/threonine-protein kinase PAK 1 (Homo sapiens) (UniProt Q13153); assay: Inhibition of HGF-stimulated PAK1 activation in human PC3M cells at 1 uM after 16 hrs by immunoblot analysis; assay type: cell-based
How it was run: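 PC3M cells serum-deprived and treated 16 h with 1 μM compound or left untreated, then stimulated briefly with HGF (50 ng/mL) for various times. Lysates probed by immunoblot with anti-phospho-PAK1; anti-PAK1 served as loading control.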

[4] = Selectivity ratio for streptavidin-coupled biotin-labeled Shc-SH2 to streptavidin-coupled biotin-labeled Grb2-SH2
How it was run: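 Ratio of Shc-SH2 to Grb2-SH2 steady-state affinities, both measured by SPR on Neutravidin-captured biotinylated SH2 domains (Biacore T100, 25°C, PBS pH 7.4, inhibitors 1.25–1500 nM, 1:1 fit).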

[5] = tested on: MDCK; assay: Inhibition of HGF-induced MDCK cell migration assessed as reduction in actin bundle reorganization and membrane extension at 1 uM after 6 hrs by DAPI staining; assay type: functional, cell-based; details: Canis lupus familiaris; how it was run: as §1
[6] = (§2) Antimotility activity in human PC3M cells assessed as inhibition of HGF-stimulated cell migration after 24 hrs by Boyden chamber assay; assay type: functional, cell-based; details: PC-3M
How it was run: (§3)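 PC3M cells pretreated with compound 24 h, seeded 200,000 per modified Boyden chamber; migration stimulated with recombinant human HGF 50 ng/ml. Migrated cells counted by light microscopy in four fields (1 × 1.4 mm) per well, triplicate wells per condition; expressed as percent maximum, mean ± standard deviation; dose-response analysis.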

[7] = target: Growth factor receptor-bound protein 2 (Homo sapiens) (UniProt P62993); assay: Binding affinity to human recombinant HGF-stimulated Grb2-SH3 in human SK-LMS1 cells assessed as presence of associated protein Nck2 at 3 uM by immunoblot analysis; assay type: cell-based
[8] = target: Growth factor receptor-bound protein 2 (Homo sapiens) (UniProt P62993); assay: Binding affinity to human recombinant HGF-stimulated Grb2-SH3 in human SK-LMS1 cells assessed as presence of associated protein Nck1 at 3 uM by immunoblot analysis; assay type: cell-based
[9] = target: Growth factor receptor-bound protein 2 (Homo sapiens) (UniProt P62993); assay: Binding affinity to human recombinant HGF-stimulated Grb2-SH3 in human SK-LMS1 cells assessed as presence of associated protein Sos1 at 3 uM by immunoblot analysis; assay type: cell-based
[10] = target: Growth factor receptor-bound protein 2 (Homo sapiens) (UniProt P62993); assay: Binding affinity to human recombinant HGF-stimulated Grb2-SH3 in human SK-LMS1 cells assessed as presence of associated protein Gab1 at 3 uM by immunoblot analysis; assay type: cell-based
[11] = target: Growth factor receptor-bound protein 2 (Homo sapiens) (UniProt P62993); assay: Binding affinity to human recombinant HGF-stimulated Grb2-SH2 in human SK-LMS1 cells at 3 uM by immunoblot analysis; assay type: cell-based
How it was run: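 SK-LMS-1 cells serum-deprived 16 h, stimulated with recombinant human HGF 25 ng/ml for 20 min, lysed in cold non-ionic detergent buffer. Biotinylated ligand (3 μM) added to lysate, 1 h on ice; streptavidin beads added, 1 h at 4°C. Beads washed five times with lysis buffer at 150–500 mM NaCl; bound Grb2 detected by SDS-PAGE and anti-Grb2 immunoblot.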

[12] = tested on: PC-3M; assay: as §2; assay type: functional, cell-based; how it was run: as §3

SMILES: NC(=O)C[C@H](NC(=O)C1(NC(=O)[C@H](Cc2ccc(C(C(=O)O)C(=O)O)cc2)NC(=O)C(=O)O)CCCCC1)C(=O)NCCCc1cccc2ccccc12
Activity [1]: Active
Activity [2]: Active
Activity [3]: Active
Ratio [4]: 65
Activity [5]: Active

Ratio [4]: 101
SMILES: NC(=O)C[C@H](NC(=O)C1(NC(=O)[C@H](Cc2ccc(C(C(=O)O)C(=O)O)cc2)NC(=O)C(=O)O)CCCCC1)C(=O)NCCCc1cccc2c(O)cccc12

IC50 [6]: 14 nM
Activity [7]: Active
Activity [8]: Active
Activity [9]: Active
Activity [10]: Active
Activity [11]: Active
SMILES: NC(=O)C[C@H](NC(=O)C1(NC(=O)[C@H](Cc2ccc(C(C(=O)O)C(=O)O)cc2)NC(=O)C(=O)O)CCCCC1)C(=O)NCCCc1cccc2c(OC(=O)CCCCCNC(=O)CCCC[C@@H]3SC[C@@H]4NC(=O)N[C@@H]43)cccc12

Activity [11]: inactive
SMILES: NC(=O)C[C@H](NC(=O)C1(NC(=O)[C@H](Cc2ccc(O)cc2)NC(=O)C(=O)O)CCCCC1)C(=O)NCCCc1cccc2c(OC(=O)CCCCCNC(=O)CCCC[C@@H]3SC[C@@H]4NC(=O)N[C@@H]43)cccc12
Activity [12]: inactive
